Bioassay records (PubChem BioAssay)
Platelet DG rel – inhibitors of platelet dense granule secretion, primary screen, cell-based, MLPCN, human platelets | human platelet-rich plasma, SFLLRN dense granule ATP release, luminescence | 0.22% of 300,000 active | inhibition, %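 (compounds screened at 7.5 µM in platelet-rich plasma)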;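 active = mean replicate score, as percent of positive control, at or above 50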
TRPC6 inh – mouse TRPC6 channel inhibitors, primary screen, cell-based, HEK293, membrane potential dye. ACh-evoked depolarization; stronger effect = lower value. B-score at 10 µM. 1.1% of 310,000 active. AID 2553, 2010;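 active = B-score under library mean minus 3 SD, initial fluorescence not abnormally high, positive integrated signal ratio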;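 note: B-score derived from integrated fluorescence ratio over the kinetic read; more negative B-score means stronger inhibition of depolarization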
TRPC4 PAM – positive allosteric modulators of TRPC4, primary screen, cell-based, mouse TRPC4beta, HEK293 mu-opioid, Fluo-4 calcium | Short transient receptor potential channel 4 (Mus musculus), Q9QUQ5 | B-score at 10 µM | 0.42% of 310,000 active | DAMGO EC20, Fluo-4 Ca2+ flux; stronger effect = higher value | AID 2227, 2009;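 active = B-score of calcium response area above 5 SD of library B-scores, with initial fluorescence ratio within 5 SD of library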
TRPC6 act – mouse TRPC6 channel activators, primary screen, cell-based, HEK293, membrane potential dye; B-score at 10 µM; HEK293-TRPC6 membrane potential dye fluorescence; stronger effect = higher value; 0.13% of 310,000 active;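 active = B-score of the integrated fluorescence ratio above library mean plus 3 SD, and starting fluorescence ratio within library mean plus 5 SD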;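 note: higher score means more depolarization so channel activation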
TRPC4 agonist – activators of mouse TRPC4 channel, primary screen, Fluo4 calcium, HEK293 TRPC4beta/mu-opioid cells; Short transient receptor potential channel 4 (Mus musculus), Q9QUQ5; Fluo4 calcium fluorescence; stronger effect = higher value; B-score at 10 µM; 0.49% of 310,000 active;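 active = B-score above 5 SD of library B-scores, and initial fluorescence ratio not above library mean plus 5 SD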;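 note: positive B-score marks a calcium rise read as TRPC4 activation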
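Assay system – TRPC4beta and mu-opioid receptor HEK293 stable cells · Measured by – Fluo4 fluorescence, kinetic · Schedule – dye loading 45 min room temperature, 110 s kinetic read · Read-out – B-scored integrated calcium fluorescence ratio · Controls – buffer and maximal DAMGO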
TRPC4 inh – inhibitors of mouse TRPC4 channel, primary screen, Fluo4 calcium, HEK293 TRPC4beta/mu-opioid cells. Short transient receptor potential channel 4 (Mus musculus), Q9QUQ5. DAMGO-evoked Fluo4 calcium flux; stronger effect = lower value. B-score at 10 µM. 0.39% of 300,000 active;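 active = B-score over 3 SD under the library average, no early fluorescence shift, positive overall ratio signal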
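Test system – stable TRPC4beta/mu-opioid receptor HEK293 cells · Probe or stimulus – DAMGO, a submaximal dose followed by a maximal one · Dosing – one concentration per compound · Signal – Fluo4 calcium fluorescence by kinetic imaging, 5 s 1 Hz baseline · Evaluation – per-well B score of integrated baseline-normalized Fluo4 ratio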
TRPC4 spec 2 – second check of whether TRPC6 inhibitors also affect mouse TRPC4 | shares compounds with TRPC6 inh | HEK293 TRPC4/MOR, membrane potential dye fluorescence; channel activated by saturating DAMGO dose | inhibition, % at 10 µM | 42% of 920 active | AID 2776;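 active = compounds whose fluorescence signal differed from control wells by over 3 SD, either direction, in both duplicate plates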
TRPC4 spec – mouse TRPC4 modulation by TRPC6 hits, confirmation, selectivity assay for TRPC6 inhibitor project, cell-based, HEK293 TRPC4/mu-opioid, membrane potential dye; activity change, negative = inhibition, % at 10 µM; shares compounds with TRPC6 inh; membrane potential fluorescence; 61% of 920 active;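 active = rise or fall in signal beyond 3 SD of buffer-only wells in both replicate plates, either sign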;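 note: integrated kinetic ratio of fluorescence range over baseline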
HEK293 MPD ctr 2-1 – nonspecific membrane potential effects, parental HEK293, confirmation, counter-screen for TRPC6 inhibitor project, cell-based, second counter screen; shares compounds with TRPC6 inh; parental HEK293 membrane potential dye fluorescence; maximal acetylcholine challenge after compound addition; signal change vs control, % at 10 µM; 31% of 920 active; AID 2779, 2010;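 active = membrane potential signal moving either way by over 3 SD of the maximum-effect control, in both duplicate plates, meaning non-specific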
HEK293 MPD ctr-1 – membrane potential modulation in parental HEK293, confirmation, counter-screen for TRPC6 inhibitor project, cell-based; parental HEK293 membrane potential dye fluorescence; shares compounds with TRPC6 inh; 60% of 920 active; AID 2780, 2010; membrane potential signal change, % at 10 µM;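 active = membrane potential signal shifting up or down by more than 3 SD of buffer-only wells, on both duplicate plates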
HEK293 MPD ctr-2 – parental HEK293 membrane potential modulation, confirmation, counter-screen for TRPC6 modulator project, cell-based. shares compounds with TRPC6 inh. membrane potential dye fluorescence. membrane potential signal change, % at 10 µM. 51% of 2,400 active;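 active = membrane potential signal moves up or down beyond 5 SD from buffer-only wells, on both duplicate plates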
HEK293 MPD ctr 2-2 – second counter-screen for TRPC6 modulators: effect in parental HEK293 cells | shares compounds with TRPC6 inh | membrane potential dye fluorescence; after compound, maximal acetylcholine stimulation | inhibition, % at 10 µM | 14% of 2,400 active | AID 488926;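 active = membrane potential signal drops by more than 5 SD from the mean control signal, in both duplicate plates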
TRPC4/MOR mod – TRPC4 modulation by TRPC6 hit compounds, confirmation, selectivity assay for TRPC6 modulator project, cell-based, HEK293 TRPC4/mu-opioid, membrane potential dye, mouse; shares compounds with TRPC6 inh; membrane potential fluorescence; percent change from control (negative = decrease, positive = increase), % at 10 µM; 69% of 2,400 active; AID 488927, 2010;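 active = membrane potential signal moved up or down beyond 5 SD of buffer control wells, in both duplicate plates, actives on both sides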
TRPC4 ctr inh 2 – second check of whether TRPC6 modulators also affect mouse TRPC4; AID 488928; shares compounds with TRPC6 inh; inhibition, % at 10 µM; 55% of 2,400 active; HEK293 TRPC4/mu-opioid, membrane potential dye fluorescence; stimulated with maximal-effect DAMGO;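 active = drop in membrane potential signal beyond 5 SD of the control wells in both duplicate plates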;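 note: TRPC4 counter screen for TRPC6 hits run under conditions tuned for TRPC6 not TRPC4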
TRPC6 block conf – mouse TRPC6 channel inhibitors, confirmation, HEK293 cells, membrane potential dye, duplicate. shares compounds with TRPC6 inh. ACh-evoked depolarization. inhibition, % at 10 µM. 43% of 3,300 active. AID 488960, 2010;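 active = fluorescence ratio falls more than 5 SD below the full-stimulation control mean, in both duplicate runs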;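 note: integrated fluorescence ratio of peak minus minimum over baseline after agonist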
TRPC6 act confirm – mouse TRPC6 channel activators, confirmation, HEK293 cells, membrane potential dye, duplicate | AID 488961, 2010 | shares compounds with TRPC6 inh | HEK293-TRPC6 membrane potential dye fluorescence, FDSS | 11% of 2,800 active | activation, % at 10 µM;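 active = ratio signal rise beyond 5 SD above unstimulated control wells' mean, seen in both duplicate runs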
Of the large screens only hits and unclear results are named; the others gave an inactive call (follow-up assays come after a bar, where shown). Compounds with a hit are over-represented: about 2.5% of the library has one in this group of screens.

Cc1c(OCC(=O)N(C)C)ccc2c3c(c(=O)oc12)CCCCC3	TRPC6 inh -11 | TRPC4 spec 2 inactive | TRPC4 spec inactive | HEK293 MPD ctr 2-1 inactive | HEK293 MPD ctr-1 -0.2% | TRPC6 block conf inactive | TRPC6 act confirm inactive
Cc1ccc(C2N(c3ccccc3)C(=S)N3CCCN23)cc1 (stereo unspecified)	TRPC6 inh -7.51 | TRPC4 spec 2 inactive | TRPC4 spec inactive | HEK293 MPD ctr 2-1 inactive | HEK293 MPD ctr-1 inactive | TRPC6 block conf 69.8% | TRPC6 act confirm inactive
COc1ccc(C)cc1NC(=O)CCNS(=O)(=O)c1ccc2c(c1)CCC(=O)N2	none
O=C(COC(=O)C1CCN(/C=C/C(=O)C(F)(F)F)CC1)Nc1cccc(F)c1	none
CCN(CC)CC(=O)Nc1ccc(-c2nc3cc(NC(=O)CN(CC)CC)ccc3o2)cc1	TRPC6 inh -8.65 | TRPC4 spec 2 71.5% | TRPC4 spec inactive | HEK293 MPD ctr 2-1 inactive | HEK293 MPD ctr-1 inactive | TRPC6 block conf inactive
CC(Oc1ccccc1)C(=O)N=C1SC2CS(=O)(=O)CC2N1Cc1ccccc1 (stereo unspecified)	none
CCN(CC)CCSc1nc2ccccc2c(=S)n1-c1ccccc1	TRPC6 inh -7.3 | TRPC4 spec 2 33% | TRPC4 spec 3.5% | HEK293 MPD ctr 2-1 238% | HEK293 MPD ctr-1 7.1% | TRPC6 block conf inactive | TRPC6 act confirm inactive
CN(c1cccc2cccnc12)S(=O)(=O)c1ccccc1	none
Cc1onc(-c2ccccc2)c1C(=O)N/N=C/c1ccc([N+](=O)[O-])s1	TRPC6 inh -8.2 | TRPC4 spec 2 inactive | TRPC4 spec inactive | HEK293 MPD ctr 2-1 inactive | HEK293 MPD ctr-1 inactive | TRPC6 block conf inactive | TRPC6 act confirm inactive
O=[N+]([O-])c1cccc(OCCN2CCC(Cc3ccccc3)CC2)c1	TRPC6 inh -8.4 | TRPC4 spec 2 33% | TRPC4 spec inactive | HEK293 MPD ctr 2-1 inactive | HEK293 MPD ctr-1 inactive | TRPC6 block conf 61% | TRPC6 act confirm inactive
O=C(N/N=C/c1c[nH]c2ccccc12)c1cc(Br)ccc1O	TRPC6 inh -6.33 | HEK293 MPD ctr-2 inactive | HEK293 MPD ctr 2-2 inactive | TRPC4/MOR mod inactive | TRPC4 ctr inh 2 60.5% | TRPC6 block conf 44.0% | TRPC6 act confirm inactive
CCOC(=O)Cc1csc(NC(=O)C(NC(=O)C2CCCCC2)C(C)C)n1 (stereo unspecified)	none
COc1cc(/C=C(\C#N)C(=O)N2CCOCC2)ccc1OCc1ccccc1	none
O=C(/C=C/c1ccccc1)NCC(=O)N/N=C/c1cccs1	none
Cc1nc2ccccc2n1S(=O)(=O)c1ccc(F)cc1	none
Brc1ccc(CN2CCN(Cc3c[nH]c4ccccc34)CC2)cc1	none
CN1CCN(C2=Nc3cc(Cl)ccc3Nc3ccccc32)CC1	TRPC6 inh -6.89 | TRPC4 spec 2 inactive | TRPC4 spec inactive | HEK293 MPD ctr 2-1 -2.0% | HEK293 MPD ctr-1 inactive | TRPC6 block conf inactive | TRPC6 act confirm inactive
CC1=NNC(=O)C1CC(=O)N/N=C/C=C/c1ccccc1 (stereo unspecified)	none
N#CCOC(=O)C1c2ccccc2Oc2ccccc21	none
CC(=O)N1CCSc2ccc(S(=O)(=O)NCCc3ccc(Cl)cc3)cc21	none
O=C(CCCC1=NS(=O)(=O)c2ccccc2N1)N1CCN(c2ccccc2)CC1	TRPC6 inh -5.7 | HEK293 MPD ctr-2 inactive | HEK293 MPD ctr 2-2 inactive | TRPC4/MOR mod inactive | TRPC4 ctr inh 2 inactive | TRPC6 block conf 47%
CCOCCCNc1nc(=S)[nH]c2cc(OC)c(OC)cc12	none
CCOc1ccc(N(CC(=O)NCCc2ccccc2)C(=O)CCC(=O)Nc2nccs2)cc1	none
COc1ccc2ccccc2c1/C=N/NC(=O)c1cccc(Br)c1	none
